Reference: ChEMBL document CHEMBL3351848, “Novel insights into structure and function of factor XIIIa-inhibitor tridegin” (J Med Chem, 2014)
Active and inactive are the calls of the source. No cut-off for these calls is given here. Residues, ends and D or L forms follow the SMILES beside them. *: point of attachment. X1 = O=C(c1ccccc1-c1c2ccc(=O)cc-2oc2cc(O)ccc12)*

What was measured:
[1] = target: T1, Coagulation factor XIII A chain (Homo sapiens) (UniProt P00488); experiment: Inhibition of recombinant F13a (unknown origin) using H-Tyr-Glu(pNA)-Val-Lys-Val-Ile-Gly-NH2 as substrate by chromogenic assay
T1 sequence (whole entry): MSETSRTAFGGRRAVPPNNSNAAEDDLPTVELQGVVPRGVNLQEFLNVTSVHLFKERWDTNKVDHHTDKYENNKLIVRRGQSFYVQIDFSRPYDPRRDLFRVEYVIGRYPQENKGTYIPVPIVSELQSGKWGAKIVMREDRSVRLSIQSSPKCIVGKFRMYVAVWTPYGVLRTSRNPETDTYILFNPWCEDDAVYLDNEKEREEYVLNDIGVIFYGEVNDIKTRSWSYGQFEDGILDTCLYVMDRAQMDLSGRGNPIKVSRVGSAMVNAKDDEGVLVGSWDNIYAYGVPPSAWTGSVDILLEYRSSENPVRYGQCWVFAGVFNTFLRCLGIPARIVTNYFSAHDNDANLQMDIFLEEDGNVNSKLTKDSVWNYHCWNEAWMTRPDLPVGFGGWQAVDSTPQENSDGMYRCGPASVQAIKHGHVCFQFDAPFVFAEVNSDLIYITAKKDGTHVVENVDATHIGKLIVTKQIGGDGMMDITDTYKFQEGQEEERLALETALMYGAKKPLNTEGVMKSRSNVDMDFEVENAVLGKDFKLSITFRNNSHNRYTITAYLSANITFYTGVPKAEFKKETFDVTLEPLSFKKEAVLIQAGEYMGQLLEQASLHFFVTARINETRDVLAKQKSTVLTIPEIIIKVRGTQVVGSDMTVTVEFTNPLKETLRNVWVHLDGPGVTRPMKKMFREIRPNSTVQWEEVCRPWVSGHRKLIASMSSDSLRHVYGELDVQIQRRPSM

[2] = target: T2, Coagulation factor XIII B chain (Homo sapiens) (UniProt P05160); experiment: Binding affinity to nonactivated recombinant F13B subunit (unknown origin) by microscale thermophoresis method
T2 sequence (whole entry): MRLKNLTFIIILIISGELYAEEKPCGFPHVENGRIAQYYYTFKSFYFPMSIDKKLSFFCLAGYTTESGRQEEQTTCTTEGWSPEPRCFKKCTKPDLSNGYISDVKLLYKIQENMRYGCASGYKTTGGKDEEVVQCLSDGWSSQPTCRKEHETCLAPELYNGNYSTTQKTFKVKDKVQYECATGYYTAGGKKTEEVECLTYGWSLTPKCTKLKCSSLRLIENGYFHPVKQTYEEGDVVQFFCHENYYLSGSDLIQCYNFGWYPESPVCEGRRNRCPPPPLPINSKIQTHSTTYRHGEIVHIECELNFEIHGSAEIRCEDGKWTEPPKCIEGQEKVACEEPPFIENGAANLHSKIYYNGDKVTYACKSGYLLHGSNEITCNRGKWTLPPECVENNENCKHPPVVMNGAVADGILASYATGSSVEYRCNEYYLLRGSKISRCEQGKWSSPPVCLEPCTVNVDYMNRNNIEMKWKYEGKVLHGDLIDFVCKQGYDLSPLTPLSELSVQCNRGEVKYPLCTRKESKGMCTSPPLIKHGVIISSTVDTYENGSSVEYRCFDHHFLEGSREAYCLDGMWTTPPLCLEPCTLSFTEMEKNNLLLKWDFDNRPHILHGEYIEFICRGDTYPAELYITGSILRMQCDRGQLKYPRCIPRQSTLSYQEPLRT
In short: (§1)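 Carboxyfluorescein-labeled peptide (2 μM solution, before mixing) in 50 mM Tris-HCl pH 7.5, 0.9% w/v NaCl, with Tween-20 to 0.1% final. Mixed with an equal volume of protein (FXIIIa, FXIII-A or FXIII-B) in the same buffer, 15 concentrations spanning 3.1 μM to 0.1 nM. After 20 min incubation, the mixture was loaded into glass capillaries and thermophoresis read three times per capillary.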

[3] = target: T3, Protein-glutamine gamma-glutamyltransferase (Homo sapiens) (UniProt P21980); experiment: Inhibition of human TGase-2 using fluorogenic FRET substrate at 10 uM
T3 sequence (whole entry): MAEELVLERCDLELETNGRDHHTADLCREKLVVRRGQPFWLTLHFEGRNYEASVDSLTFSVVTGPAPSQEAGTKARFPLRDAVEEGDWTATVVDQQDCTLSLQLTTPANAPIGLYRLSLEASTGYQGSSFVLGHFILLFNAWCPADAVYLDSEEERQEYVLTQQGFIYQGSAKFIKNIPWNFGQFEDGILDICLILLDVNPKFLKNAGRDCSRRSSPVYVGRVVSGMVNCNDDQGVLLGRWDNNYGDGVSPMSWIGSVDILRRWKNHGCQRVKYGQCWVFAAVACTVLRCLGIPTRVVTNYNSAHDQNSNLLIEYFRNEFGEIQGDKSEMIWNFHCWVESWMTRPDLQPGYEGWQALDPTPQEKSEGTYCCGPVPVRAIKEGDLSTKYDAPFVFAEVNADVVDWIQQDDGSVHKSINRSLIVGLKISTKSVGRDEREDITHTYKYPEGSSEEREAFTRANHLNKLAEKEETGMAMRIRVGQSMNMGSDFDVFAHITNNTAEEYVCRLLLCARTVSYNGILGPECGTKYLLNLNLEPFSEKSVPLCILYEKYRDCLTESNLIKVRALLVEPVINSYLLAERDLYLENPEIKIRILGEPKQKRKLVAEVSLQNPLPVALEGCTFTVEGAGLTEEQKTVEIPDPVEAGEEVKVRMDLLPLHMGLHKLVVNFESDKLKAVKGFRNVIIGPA

[4] = target: T1, Coagulation factor XIII A chain (Homo sapiens); experiment: Binding affinity to nonactivated recombinant F13A subunit (unknown origin) by microscale thermophoresis method; in short: as §1
[5] = target: T4, Coagulation factor XIII A chain (Homo sapiens, UniProt P00488); experiment: Binding affinity to recombinant F13A (unknown origin) by microscale thermophoresis method; in short: as §1
T4 sequence (P00488 whole entry): T1 sequence (whole entry)

inhibition [1] | Activity [2] | inhibition [3] | Activity [4] | Kd [5] | SMILES
inactive | inactive | < 10% | inactive | – | CC[C@H](C)[C@H](NC(=O)CNC(=O)[C@H](CCC(N)=O)NC(=O)[C@H](Cc1cnc[nH]1)NC(=O)[C@H](Cc1c[nH]c2ccccc12)NC(=O)[C@H](CCC(=O)O)NC(=O)[C@H](CCCCN)NC(=O)[C@H](CS)NC(=O)[C@@H]1CCCN1C(=O)[C@H](CC(C)C)NC(=O)[C@H](CC(C)C)NC(=O)[C@@H](N)CCCCN)C(=O)N1CCC[C@H]1C(=O)N[C@@H](CC(N)=O)C(=O)N1CCC[C@H]1C(=O)N[C@@H](CCCNC(=N)N)C(=O)N[C@@H](CS)C(=O)N[C@@H](Cc1c[nH]c2ccccc12)C(=O)N[C@@H](CS)C(=O)NCC(=O)N[C@@H](C)C(=O)N[C@@H](CC(=O)O)C(=O)N[C@@H](CC(C)C)C(=O)N[C@@H](CCC(=O)O)C(=O)N[C@@H](CS)C(=O)N[C@@H](C)C(=O)N[C@@H](CCC(N)=O)C(=O)N[C@@H](CC(=O)O)C(=O)N[C@@H](CCC(N)=O)C(=O)N[C@@H](Cc1ccc(O)cc1)C(=O)N[C@@H](CS)C(=O)N[C@@H](C)C(=O)N[C@@H](Cc1ccccc1)C(=O)N[C@H](C(=O)N1CCC[C@H]1C(=O)N[C@@H](CCC(N)=O)C(=O)N[C@@H](CS)C(=O)O)[C@@H](C)CC (H-KLLPCKEWHQGIPNPRCWCGADLECAQDQYCAFIPQC-OH)
– | inactive | – | inactive | < 100 nM | CC[C@H](C)[C@H](NC(=O)CNC(=O)[C@H](CCC(N)=O)NC(=O)[C@H](Cc1cnc[nH]1)NC(=O)[C@H](Cc1c[nH]c2ccccc12)NC(=O)[C@H](CCC(=O)O)NC(=O)[C@H](CCCCN)NC(=O)[C@H](CS)NC(=O)[C@@H]1CCCN1C(=O)[C@H](CC(C)C)NC(=O)[C@H](CC(C)C)NC(=O)[C@H](CCCCN)NC(=O)c1ccccc1-c1c2ccc(=O)cc-2oc2cc(O)ccc12)C(=O)N1CCC[C@H]1C(=O)N[C@@H](CC(N)=O)C(=O)N1CCC[C@H]1C(=O)N[C@@H](CCCNC(=N)N)C(=O)N[C@@H](CS)C(=O)N[C@@H](Cc1c[nH]c2ccccc12)C(=O)N[C@@H](CS)C(=O)NCC(=O)N[C@@H](C)C(=O)N[C@@H](CC(=O)O)C(=O)N[C@@H](CC(C)C)C(=O)N[C@@H](CCC(=O)O)C(=O)N[C@@H](CS)C(=O)N[C@@H](C)C(=O)N[C@@H](CCC(N)=O)C(=O)N[C@@H](CC(=O)O)C(=O)N[C@@H](CCC(N)=O)C(=O)N[C@@H](Cc1ccc(O)cc1)C(=O)N[C@@H](CS)C(=O)N[C@@H](C)C(=O)N[C@@H](Cc1ccccc1)C(=O)N[C@H](C(=O)N1CCC[C@H]1C(=O)N[C@@H](CCC(N)=O)C(=O)N[C@@H](CS)C(=O)O)[C@@H](C)CC (X1-KLLPCKEWHQGIPNPRCWCGADLECAQDQYCAFIPQC-OH)
– | inactive | – | inactive | 800 nM | CC[C@H](C)[C@H](NC(=O)[C@H](CC(=O)O)NC(=O)[C@H](CC(=O)O)NC(=O)[C@H](CCSC)NC(=O)[C@@H]1CCCN1C(=O)[C@H](CCCCN)NC(=O)[C@@H](NC(=O)[C@H](CC(C)C)NC(=O)[C@H](CCC(=O)O)NC(=O)[C@H](CO)NC(=O)[C@H](CCCNC(=N)N)NC(=O)[C@@H]1CCCN1C(=O)[C@H](CCCNC(=N)N)NC(=O)c1ccccc1-c1c2ccc(=O)cc-2oc2cc(O)ccc12)[C@@H](C)CC)C(=O)N[C@@H](Cc1ccc(O)cc1)C(=O)N[C@@H](CCC(N)=O)C(=O)N[C@@H](CCCNC(=N)N)C(=O)N1CCC[C@H]1C(=O)N[C@H](C(=O)N[C@@H](CCC(=O)O)C(=O)N[C@@H](Cc1ccccc1)C(=O)N1CCC[C@H]1C(=O)N[C@@H](CC(N)=O)C(=O)N[C@@H](CC(C)C)C(=O)N1CCC[C@H]1C(=O)N[C@@H](CC(C)C)C(=O)N[C@@H](CCCCN)C(=O)N1CCC[C@H]1C(=O)N[C@@H](CCCNC(=N)N)C(=O)N[C@@H](CCC(=O)O)C(=O)O)C(C)C (X1-RPRSELIKPMDDIYQRPVEFPNLPLKPRE-OH)
